Assay outcomes deposited in PubChem by several laboratories.
PHOSPHO1 block: PubChem AID 1565; Phosphoethanolamine/phosphocholine phosphatase (Homo sapiens), Q8TCT1; recombinant PHOSPHO1, absorbance phosphatase assay; inhibition, % at 13.3 µM; 290,000 tested, 1.1% active; in the data active means inhibition above about 60%
Target sequence (Q8TCT1 whole entry, looked up): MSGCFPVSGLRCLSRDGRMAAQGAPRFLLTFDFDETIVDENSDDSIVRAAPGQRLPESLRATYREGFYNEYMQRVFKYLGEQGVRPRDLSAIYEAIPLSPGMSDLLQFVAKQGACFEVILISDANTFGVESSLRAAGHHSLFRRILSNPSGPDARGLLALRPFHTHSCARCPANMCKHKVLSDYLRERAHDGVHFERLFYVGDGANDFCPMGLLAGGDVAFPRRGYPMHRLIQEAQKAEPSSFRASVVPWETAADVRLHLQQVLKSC
procasp3 activ: activators of human procaspase-3 D3A mutant, primary screen, biochemical, absorbance, PC-3 D3A mutant, single concentration | Caspase-3 (Homo sapiens), P42574 | recombinant procaspase-3 D3A, Ac-DEVD-pNA absorbance 405 nm | activation, % at 8.5 µM | 330,000 tested, 0.11% active;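 active means activation above the mean of all tested compounds plus 3 SD, cut at about 21% in these data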;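 further: 0% = DMSO alone and 100% = DMSO wells spiked with extra 5 µM PC-3 D3A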
Target sequence (P42574 whole entry D9A/D28A/D175A): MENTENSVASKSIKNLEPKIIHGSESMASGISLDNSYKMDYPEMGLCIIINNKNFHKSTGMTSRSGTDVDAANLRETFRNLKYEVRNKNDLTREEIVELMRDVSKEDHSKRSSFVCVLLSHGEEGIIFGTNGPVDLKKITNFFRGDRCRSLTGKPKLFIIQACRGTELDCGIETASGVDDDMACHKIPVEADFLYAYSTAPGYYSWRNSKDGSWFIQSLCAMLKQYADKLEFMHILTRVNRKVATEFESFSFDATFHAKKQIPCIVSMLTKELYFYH
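material = Procaspase-3 D3A mutant | probe or stimulus = Ac-DEVD-pNA | compound = single dose, 8.5 µM nominal compound, 0.8% DMSO | timing = 1 h preincubation, 2 h reaction | measured by = 405 nm absorbance of p-nitroaniline, reads at 0 and 120 min | benchmarks = DMSO-only low control, 5 µM PC-3 D3A high control | repeats = singlicate, each compound tested once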
UBC13 inh: UBC13 polyubiquitin chain formation inhibitors, primary screen, biochemical, TR-FRET, uHTS; Ubiquitin-conjugating enzyme E2 N (Homo sapiens), P61088; inhibition, % at 20 µM; 330,000 tested, 0.47% active; AID 485273, 2010; in the data active means inhibition above about 45%, passing the limit was not always enough; inconclusive means no clear call, values can overlap the other calls
Target sequence (P61088 whole entry, looked up): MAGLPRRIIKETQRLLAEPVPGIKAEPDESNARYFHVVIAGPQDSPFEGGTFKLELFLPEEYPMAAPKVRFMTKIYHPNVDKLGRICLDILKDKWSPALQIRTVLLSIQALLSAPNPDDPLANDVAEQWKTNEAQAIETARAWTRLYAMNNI
proCasp7 act: procaspase-7 activators, primary screen, counter-screen for procaspase-3 activator project, biochemical, absorbance, HTS, human. Caspase-7 (Homo sapiens), P55210. recombinant procaspase-7, Ac-DEVD-pNA absorbance 405 nm; D23A/D198A/D206A triple mutant, cannot self-cleave; scale: DMSO 0, 5 µM enzyme 100. activation, % at 8.5 µM. 330,000 tested, 0.093% active. AID 463210, 2010;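 active means percent activation above the screen-wide mean plus 3 SD, cut at about 25% in these data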
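System: Procaspase-7 triple mutant (PC-7 D3A); measure: % activation from two-timepoint absorbance difference, scaled to controls; times: 1 h compound preincubation, 2 h substrate cleavage, 25 °C; also added: Ac-DEVD-pNA substrate, 400 µM as added; measured by: Epi-absorbance of released pNA at 405 nm, two timepoints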
IDE cell activ: human IDE activators in live cells, primary screen, fluorescence polarization, HEK cells, FAbeta-B substrate; Insulin-degrading enzyme (Homo sapiens), P14735; FAbeta-B cleavage; 0% vehicle, 100% cell-free pure enzyme wells; activation, % at 5.96 µM; 340,000 tested, 0.073% active;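 active means activation above the mean of all tested compounds plus 3 SD, set per screening campaign, cut at about 17% in these data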
IDE inh: human IDE inhibitors in live cells, primary screen, fluorescence polarization, HEK cells, FAbetaB substrate | inhibition, % at 5.59 µM | Insulin-degrading enzyme (Homo sapiens), P14735 | FAbetaB cleavage | 320,000 tested, 0.41% active | AID 434962, 2010;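 active means percent inhibition above the average of all tested compounds plus 3 SD, set per screening campaign, cut at about 16% in these data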;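 further: IDE supplied by intact live HEK cells; FP after avidin binding of uncleaved biotin substrate so inhibition keeps polarization high; 0% = DMSO wells and 100% = 60 µM reference IDE inhibitor Ii1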
Casp3 UBC13 ctr: CASP3 inhibitor validation, counterassay for project on UBE2N polyubiquitination blockers, biochemical, one dose; 1,400 tested, 4% active; AID 488856, 2010; inhibition, % at 20 µM; Recombinant caspase-3, Caspase-Glo 3/7 luminescence, 60 min; shares compounds with UBC13 inh;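 active means mean inhibition across replicates above about 26%, limit read from the data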;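 further: plate controls were DMSO with caspase-3 for no effect and DMSO wells lacking enzyme for full effect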
UBC13 conf: UBC13 polyubiquitination inhibitors, single-point retest, confirmation, biochemical, TR-FRET, single concentration; shares compounds with UBC13 inh; inhibition, % at 10 µM; 1,400 tested, 68% active; AID 488859, 2010; in the data active means inhibition above about 45%; inconclusive means no clear call, values can overlap the other calls
* = called active by the depositor; ? = inconclusive; · = not tested or not shown. In the library only some 1.9% were active in any assay of this set; here they are far more common.

SMILES | PHOSPHO1 block | procasp3 activ | UBC13 inh | proCasp7 act | IDE cell activ | IDE inh | Casp3 UBC13 ctr | UBC13 conf
COc1ccc(C[C@H]2CN3C(=NC[C@@H]3Cc3ccccc3)N2CCNC(=O)c2ccc(C)c(Br)c2)cc1 | 18 | 2 | 88* | -3 | 15 | -2 | 1 | 56*
O=C(c1ccc(OCCN2CCCCC2)cc1)c1c(-c2ccc(O)cc2)sc2cc(O)ccc12 | · | -6 | 92* | -1 | 5 | 8 | 4 | 102*
COc1ccc(N(C)S(=O)(=O)c2cccc(C(=O)Nc3cccc(C(=O)NC4CC4)c3)c2)cc1 | · | 3 | 6 | -2 | 2 | 1 | · | ·
COc1ccc(-c2nnc(SCC(=O)Nc3cc(C)on3)o2)cc1 | 48 | -1 | 2 | 6 | 7 | -8 | · | ·
CN(CC(=O)O)S(=O)(=O)c1cccs1 | 14 | 0 | -2 | -6 | 4 | 4 | · | ·
CCC(C)[C@H]1CN=C(N)N1CCc1cc(C(F)(F)F)cc(C(F)(F)F)c1 (stereo partly specified) | -12 | -1 | 79* | -3 | 5 | 6 | -3 | 46*
Oc1ccc(C[C@H]2CNCCN2CCCCC2CCCCC2)cc1 | · | -4 | 58* | 4 | 2 | 2 | -4 | 26
CC1CC1C(=O)OCC(=O)Nc1ccc(S(=O)(=O)N2CCOCC2)cc1 (stereo unspecified) | · | 6 | 7 | -1 | 0 | 5 | · | ·
O=C(NN1C(=O)/C(=C/C=C/c2ccco2)SC1=S)c1ccccc1O | 86* | -1 | 45* | -16 | -1 | -4 | 4 | -6
C#CCOCCOCCOCCNc1nc(N2CCN(C(=O)[C@H](CCCCN)n3cc([C@@H](N)CO)nn3)CC2)nc(N2CCN(C(=O)[C@H](CCCCN)n3cc([C@@H](N)CC(C)C)nn3)CC2)n1 | · | 6 | 73* | 0 | 2 | -1 | 3 | 66*
CCOc1ccc(N2C(=O)C3C(c4ccccc4)=NN(c4ccccc4)C3C2=O)cc1 (stereo unspecified) | -8 | 2 | 56* | 14 | -1 | -1 | -4 | 39
CC1(C)Cc2c(sc(NC(=O)c3ccc4c(c3)OCCO4)c2C(N)=O)C(C)(C)N1 | 27 | 1 | 55* | 4 | 0 | -1 | -4 | 70*
Cc1ccc(C(=O)NCCN2C3=NC[C@@H](Cc4ccccc4)N3C[C@H]2Cc2ccc(O)cc2)cc1Br | -12 | -5 | 104* | -10 | -6 | 16 | -3 | 93*
C#CCOc1ccc(C2C3=C(CC(C)(C)CC3=O)N(CC(=O)O)C3=C2C(=O)CC(C)(C)C3)cc1OC | 24 | -8 | -7 | -17 | 3 | 0 | · | ·
C=C(C)c1ccccc1 | · | 1 | -2 | 5 | -6 | 0 | · | ·
COc1ccc(C2=Nn3c(nnc3-c3ccccc3F)SC2)cc1OC1CCOC1 (stereo unspecified) | · | 6 | 46* | -7 | 0 | 10 | -1 | 31
COc1ccc(-c2sc3cc4c(cc3c2C#Cc2cncn2C)OCO4)cc1 | · | -5 | 20 | 19 | 3 | -3 | · | ·
NCCCC[C@@H]1NC(=O)c2cc([N+](=O)[O-])cc(I)c2SC[C@@H](C(N)=O)NC(=O)[C@H](Cc2ccc(O)cc2)NC1=O | -1 | 0 | 59* | -11 | 1 | 6 | 0 | 81*
O=C(c1ccc(Cl)c(S(=O)(=O)N2CCCCCC2)c1)N1CCCC1 | 20 | -6 | -7 | -4 | 4 | -9 | · | ·
CC(=O)c1sc(NC(=O)c2ccc(F)c(S(=O)(=O)N3CCOCC3)c2)nc1C | · | 8 | -3 | 12 | 2 | 1 | · | ·
COc1ccc(NC(=O)CSc2nc3[nH]ncc3c(=O)n2-c2ccccc2C)cc1OC | -3 | -3 | 3 | -4 | -4 | 13 | · | ·
Cc1c(CCOC(=O)CC23CC4CC(CC(C4)C2)C3)sc[n+]1CC(=O)c1ccccc1 | 9 | 3 | 47* | 7 | 0 | 0 | -3 | 52*
Cc1ccc2nc3n(c(=O)c2c1)-c1ccccc1C(=O)NC3Cc1ccccc1 (stereo unspecified) | · | 15 | 13 | -3 | · | 5 | · | ·
CCc1ccc(Nc2n[n+](-c3ccccc3)c(/C=C/c3ccccc3)s2)cc1 | -7 | -4 | 70* | -14 | · | 12 | 4 | 24
C[C@]12CCC(=O)C=C1C=C[C@@H]1[C@@H]2CC[C@@]2(C)[C@H]1CC[C@@]21CCC(=O)O1 | 18 | · | 76* | · | 3 | · | -1 | 8
SMILES | PHOSPHO1 block | procasp3 activ | UBC13 inh | proCasp7 act | IDE cell activ | IDE inh | Casp3 UBC13 ctr | UBC13 conf
CCOC(=O)Cc1csc2nc(-c3ccccc3)nn12 | 25 | -1 | 4 | 3 | 0 | 0 | · | ·
CSc1ncc(Cl)c(C(=O)Nc2cccc(Cl)c2)n1 | 24 | -1 | 10 | 0 | 1 | 6 | · | ·
CCn1cnc2cc(NC(=O)c3ccco3)ccc21 | -1 | -3 | -5 | -7 | 0 | 0 | · | ·
Cc1ccc2c(c1)c1c(n2CC(O)CNC2CCCCC2)CCCC1 (stereo unspecified) | 33 | 4 | 61* | 11 | 4 | -1 | 2 | 30
Oc1ccc(C[C@@H]2CNCCN2CCC23CC4CC(CC(C4)C2)C3)cc1 | · | 2 | 58* | -6 | 7 | 3 | -3 | 25
S=C(NCc1ccccc1)N1CCN(C(=S)NCc2ccccc2)CC1 | · | 3 | -12 | -1 | 2 | 1 | · | ·
O=C(Oc1nsnc1N1CCOCC1)N(c1ccccc1)c1ccccc1 | 18 | 12 | -6 | -2 | 1 | 7 | · | ·
C#CCOCCOCCOCCNc1nc(N2CCN(C(=O)[C@H](CCCCN)n3cc([C@@H](N)[C@H](C)CC)nn3)CC2)nc(N2CCN(C(=O)[C@H](CCCCN)n3cc([C@@H](N)CC(N)=O)nn3)CC2)n1 | · | -2 | 99* | 4 | -2 | 0 | -1 | 107*
COc1ccccc1NC(=O)COC(=O)c1cc(C)nc2ccccc12 | · | 7 | 48* | 10 | 3 | 3 | 1 | 25
